Experimental data reported in ChEMBL document CHEMBL4038284, “Synthesis of novel quinoline-based 4,5-dihydro-1H-pyrazoles as potential anticancer, antifungal, antibacterial and antiprotozoal agents” (Eur J Med Chem, 2017).
≈ marks a conversion by molar mass, not a printed value. Calls of active or inactive are those of the source. No cut-off for these calls is given here.

Key:
Klebsiella pneumoniae = experiment: Antibacterial activity against ESBL positive Klebsiella pneumoniae ATCC 700603 after 24 hrs by resazurin dye based microdilution assay; format: functional; conditions: Klebsiella pneumoniae, 700603, 24 h
How it was run: (§1)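 MIC taken as the lowest concentration giving visible inhibition and/or by resazurin (1 mg/mL). Gentamicin was the control. Run in duplicate, repeated at least three times.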

HOP-62 = experiment: Growth inhibition of human HOP62 cells at 10 uM incubated for 48 hrs by sulforhodamine B assay; format: functional, cell-based
How it was run: (§2)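 NCI 60-cell-line screen at a single 10 µM dose. Cells in RPMI-1640 with 5% FBS and 2 mM L-glutamine, pre-incubated 24 h, then treated for 48 h at 37 °C. TCA fixation, sulforhodamine B staining, absorbance at 515 nm. Percentage growth calculated against time-zero and untreated controls.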

UACC-62 = experiment: Growth inhibition of human UACC62 cells at 10 uM incubated for 48 hrs by sulforhodamine B assay; format: functional, cell-based
How it was run: (§3)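 NCI-60 single-dose screen at 10 µM for 48 h. Cells were grown in RPMI-1640 with 5% FBS and 2 mM L-glutamine and preincubated 24 h before compound. Time-zero plates were TCA-fixed at compound addition. After exposure, cells were TCA-fixed, stained with SRB and read at 515 nm. Percentage growth was calculated against time-zero and untreated-control absorbances.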

SK-MEL-28 = experiment: Growth inhibition of human SK-MEL-28 cells at 10 uM incubated for 48 hrs by sulforhodamine B assay; format: functional, cell-based; how it was run: as §3
Cryptococcus neoformans = experiment: Antifungal activity against Cryptococcus neoformans ATCC 32264 incubated for 48 hrs under dark condition by broth microdilution method; format: functional; conditions: ATCC 32264, 48 h
How it was run: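 CLSI M27-A3 broth microdilution in RPMI-1640, DMSO ≤1%, compounds at 250-0.98 µg/mL final. Inoculum 1-5 × 10^3 CFU/mL. Incubated 48 h at 30 °C in a moist dark chamber, read at OD405. MIC80 and MIC50 taken from % inhibition dose-response curves (mean ± SEM, triplicate). Amphotericin B was the positive control.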

PC-3 = experiment: Growth inhibition of human PC3 cells at 10 uM incubated for 48 hrs by sulforhodamine B assay; format: functional, cell-based
How it was run: (§4)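 NCI 60-line panel, single 10 μM dose. Cells were grown in RPMI-1640 with 5% FBS and 2 mM L-glutamine and pre-incubated 24 h before compound addition (DMSO stock). Exposure was 48 h at 37 °C, 5% CO2. Cells were fixed with cold TCA (10% final), stained with 0.4% SRB, bound dye dissolved in 10 mM Tris base, A515 read. Growth was taken relative to time-zero and untreated control plates.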

OVCAR-5 = experiment: Growth inhibition of human OVCAR5 cells at 10 uM incubated for 48 hrs by sulforhodamine B assay; format: functional, cell-based; how it was run: as §4
HCT-15 = experiment: Growth inhibition of human HCT15 cells at 10 uM incubated for 48 hrs by sulforhodamine B assay; format: functional, cell-based; how it was run: as §2
MOLT-4 = experiment: Growth inhibition of human MOLT4 cells at 10 uM incubated for 48 hrs by sulforhodamine B assay; format: functional, cell-based; how it was run: as §4
DU-145 = experiment: Growth inhibition of human DU145 cells at 10 uM incubated for 48 hrs by sulforhodamine B assay; format: functional, cell-based; how it was run: as §2
SK-MEL-5 = experiment: Growth inhibition of human SK-MEL-5 cells at 10 uM incubated for 48 hrs by sulforhodamine B assay; format: functional, cell-based; how it was run: as §3
U-937 = experiment: Cytotoxicity against human U937 cells after 72 hrs by MTT assay; format: cell-based; conditions: u-937, 72 h
How it was run: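 Exponentially growing U-937 at 1 × 10^5 cells/mL in RPMI-1640 with 10% FBS were exposed to 200, 50, 12.5 and 3.125 µg/mL for 72 h at 37 °C, 5% CO2. MTT for 3 h, stopped with isopropanol/SDS, formazan read at 570 nm, blank-corrected. LC50 by Probit from % viability against untreated cells. Triplicate, at least two independent experiments.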

786-0 = experiment: Growth inhibition of human 786-0 cells at 10 uM incubated for 48 hrs by sulforhodamine B assay; format: functional, cell-based; how it was run: as §2
SK-OV-3 = experiment: Growth inhibition of human SKOV3 cells at 10 uM incubated for 48 hrs by sulforhodamine B assay; format: functional, cell-based; how it was run: as §3
BT-549 = experiment: Growth inhibition of human BT549 cells at 10 uM incubated for 48 hrs by sulforhodamine B assay; format: functional, cell-based; how it was run: as §2
SW-620 = experiment: Growth inhibition of human SW620 cells at 10 uM incubated for 48 hrs by sulforhodamine B assay; format: functional, cell-based; how it was run: as §3
Staphylococcus aureus = experiment: Antibacterial activity against methicillin-sensitive Staphylococcus aureus ATCC 25923 after 24 hrs by resazurin dye based microdilution assay; format: functional; conditions: ATCC 25923, 24 h; how it was run: as §1
Trypanosoma cruzi = experiment: Antitrypanosomal activity against Trypanosoma cruzi Tulahuen intracellular amastigote harboring LacZ infected in human U937 cells after 72 hrs by CPRG/Nonidet reagent based spectrophotometric method; format: functional, cell-based; conditions: U-937, 72 h
How it was run: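 U-937 cells at 2.5 × 10^5 cells/mL in RPMI-1640 with 10% serum and 0.1 µg/mL PMA were infected with β-galactosidase-transfected Tulahuen epimastigotes at 5 parasites per cell. Infected cells were exposed to 50, 12.5, 3.125 and 0.78 µg/mL for 72 h. CPRG (100 uM) and 0.1% Nonidet P-40 were added for 3 h, read at 570 nm. EC50 by Probit. Triplicate, at least two experiments; benznidazole as reference.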

Candida albicans = experiment: Growth inhibition of Candida albicans ATCC 10231 at 31.25 ug/ml incubated for 48 hrs under dark condition by broth microdilution method relative to control; format: functional; conditions: ATCC 10231, 48 h, read-out: GI
How it was run: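 CLSI M27-A3 broth microdilution in RPMI-1640, DMSO ≤1%. Inoculum 1-5 × 10^3 CFU/mL. Incubated 48 h at 30 °C, dark. % inhibition = 100 − (OD405 test − sterility control)/(OD405 growth control − sterility control), with growth and sterility control wells. Triplicate.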

SF-539 = experiment: Growth inhibition of human SF539 cells at 10 uM incubated for 48 hrs by sulforhodamine B assay; format: functional, cell-based; how it was run: as §4
U-251 = experiment: Growth inhibition of human U251 cells at 10 uM incubated for 48 hrs by sulforhodamine B assay; format: functional, cell-based; how it was run: as §3
SNB-75 = experiment: Growth inhibition of human SNB75 cells at 10 uM incubated for 48 hrs by sulforhodamine B assay; format: functional, cell-based; how it was run: as §3
ACHN = experiment: Growth inhibition of human ACHN cells at 10 uM incubated for 48 hrs by sulforhodamine B assay; format: functional, cell-based; how it was run: as §2
M14 = experiment: Growth inhibition of human M14 cells at 10 uM incubated for 48 hrs by sulforhodamine B assay; format: functional, cell-based; how it was run: as §4
NCI-H226 = experiment: Growth inhibition of human NCI-H226 cells at 10 uM incubated for 48 hrs by sulforhodamine B assay; format: functional, cell-based; how it was run: as §4
OVCAR-3 = experiment: Growth inhibition of human OVCAR3 cells at 10 uM incubated for 48 hrs by sulforhodamine B assay; format: functional, cell-based; how it was run: as §4
OVCAR-8 = experiment: Growth inhibition of human OVCAR8 cells at 10 uM incubated for 48 hrs by sulforhodamine B assay; format: functional, cell-based; how it was run: as §4

Row | Compound | MIC (Klebsiella pneumoniae) [µg/mL] | growth inhibition (GI) (HOP-62) | growth inhibition (GI) (UACC-62) | growth inhibition (GI) (SK-MEL-28) | MIC50 (Cryptococcus neoformans) [µg/mL] | MIC80 (Cryptococcus neoformans) [µg/mL] | growth inhibition (GI) (PC-3) | growth inhibition (GI) (OVCAR-5) | growth inhibition (GI) (HCT-15) | growth inhibition (GI) (MOLT-4) | growth inhibition (GI) (DU-145) | growth inhibition (GI) (SK-MEL-5) | LC50 (U-937) [µg/mL] | growth inhibition (GI) (786-0) | growth inhibition (GI) (SK-OV-3) | growth inhibition (GI) (BT-549) | growth inhibition (GI) (SW-620) | MIC (Staphylococcus aureus) [µg/mL] | EC50 (Trypanosoma cruzi) [µg/mL] | inhibition of growth at 31.25 µg/mL (Candida albicans) [%] | further results
1 | COc1cc(C(=O)/C=C/c2cccc(Nc3ccnc4cc(Cl)ccc34)c2)cc(OC)c1OC | > 1000 | Active | Active | Active | ≥ 250 | ≥ 250 | Active | Active | Active | Active | Active | Active | 0.9 (≈ 1.89 µM) | Active | Active | Active | Active | > 1000 | 1.09 (≈ 2.3 µM) | 6.92 | growth inhibition (GI) (SF-539): Active; growth inhibition (GI) (U-251): Active; growth inhibition (GI) (SNB-75): Active; growth inhibition (GI) (ACHN): Active; growth inhibition (GI) (M14): Active; growth inhibition (GI) (NCI-H226): Active; growth inhibition (GI) (OVCAR-3): Active; growth inhibition (GI) (OVCAR-8): Active
2 | COc1ccc(C2=NN(C=O)C(c3cccc(Nc4ccnc5cc(Cl)ccc45)c3)C2)cc1 (configuration not stated) | > 1000 | Active | Active | Active | 125 (≈ 274 µM) | ≥ 250 | Active | Active | Active | Active | Active | Active | 0.3 (≈ 0.657 µM) | Active | Active | Active | Active | > 1000 | > 0.15 | 14.7 | growth inhibition (GI) (SF-539): Active; growth inhibition (GI) (U-251): Active; growth inhibition (GI) (SNB-75): Active; growth inhibition (GI) (ACHN): Active; growth inhibition (GI) (M14): Active; growth inhibition (GI) (NCI-H226): Active; growth inhibition (GI) (OVCAR-3): Active; growth inhibition (GI) (OVCAR-8): Active
3 | O=Cc1cccc(Nc2ccnc3cc(Cl)ccc23)c1 | > 1000 |  |  |  | 250 (≈ 884 µM) | 250 (≈ 884 µM) |  |  |  |  |  |  | 0.6 (≈ 2.12 µM) |  |  |  |  | 62.5 (≈ 221 µM) | 1.15 (≈ 4.07 µM) | 10.6 | 
4 | COc1cc(C2=NN(c3ccc(Cl)cc3)C(c3cccc(Nc4ccnc5cc(Cl)ccc45)c3)C2)cc(OC)c1OC (configuration not stated) | > 1000 | inactive | inactive | inactive | ≥ 250 | ≥ 250 | inactive | inactive | inactive | inactive | inactive | inactive | > 200 | inactive | inactive | inactive | inactive | > 1000 | 22.6 (≈ 37.7 µM) | 8.05 | growth inhibition (GI) (SF-539): inactive; growth inhibition (GI) (U-251): inactive; growth inhibition (GI) (SNB-75): inactive; growth inhibition (GI) (ACHN): inactive; growth inhibition (GI) (M14): inactive; growth inhibition (GI) (NCI-H226): inactive; growth inhibition (GI) (OVCAR-3): inactive; growth inhibition (GI) (OVCAR-8): inactive
5 | COc1ccc(C2=NN(c3ccc(Cl)cc3)C(c3cccc(Nc4ccnc5cc(Cl)ccc45)c3)C2)cc1 (configuration not stated) | > 1000 | inactive | inactive | inactive | 250 (≈ 463 µM) | ≥ 250 | inactive | inactive | inactive | inactive | inactive | inactive | > 200 | inactive | inactive | inactive | inactive | > 1000 | 44.6 (≈ 82.6 µM) | 1.19 | growth inhibition (GI) (SF-539): inactive; growth inhibition (GI) (U-251): inactive; growth inhibition (GI) (SNB-75): inactive; growth inhibition (GI) (ACHN): inactive; growth inhibition (GI) (M14): inactive; growth inhibition (GI) (NCI-H226): inactive; growth inhibition (GI) (OVCAR-3): inactive; growth inhibition (GI) (OVCAR-8): inactive
6 | Clc1ccc(C2=NN(c3ccc(Cl)cc3)C(c3cccc(Nc4ccnc5cc(Cl)ccc45)c3)C2)cc1 (configuration not stated) | > 1000 | inactive | inactive | inactive | 250 (≈ 460 µM) | ≥ 250 | inactive | inactive | inactive | inactive | inactive | inactive | > 200 | inactive | inactive | inactive | inactive | > 1000 | 55.8 (≈ 103 µM) | 7.02 | growth inhibition (GI) (SF-539): inactive; growth inhibition (GI) (U-251): inactive; growth inhibition (GI) (SNB-75): inactive; growth inhibition (GI) (ACHN): inactive; growth inhibition (GI) (M14): inactive; growth inhibition (GI) (NCI-H226): inactive; growth inhibition (GI) (OVCAR-3): inactive; growth inhibition (GI) (OVCAR-8): inactive
